In ChEMBL document CHEMBL4368918, “Structure-Based Design of Inhibitors Selective for Human Proteasome β2c or β2i Subunits” (J Med Chem, 2019):

Columns and labels:
[1] = target: T1, Proteasome subunit beta type-10 (Homo sapiens, UniProt P40306); assay: Inhibition of 20S immunoproteasome beta 2 (unknown origin) by cell based ABPP assay
T1 sequence (P40306 whole entry): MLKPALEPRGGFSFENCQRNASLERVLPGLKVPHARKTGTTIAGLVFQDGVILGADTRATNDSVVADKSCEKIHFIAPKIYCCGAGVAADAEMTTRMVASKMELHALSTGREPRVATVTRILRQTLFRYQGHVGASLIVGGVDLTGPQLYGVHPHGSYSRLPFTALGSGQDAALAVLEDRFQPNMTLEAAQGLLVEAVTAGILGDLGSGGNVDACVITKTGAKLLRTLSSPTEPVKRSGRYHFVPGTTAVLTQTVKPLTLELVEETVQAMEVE
In short: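 Living RPMI-8226 cells, (5–8) ×10^5 cells/mL, exposed to inhibitor 1 h at 37 °C, washed, lysed in digitonin buffer 1 h on ice; residual activity labelled with cocktail ABPs, SDS-PAGE in-gel fluorescence, bands divided by mock, Coomassie staining to correct loading. IC50 from mean of three independent experiments.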

[2] = species: Homo sapiens; assay: Selectivity ratio of IC50 for 20S immunoproteasome beta 2 (unknown origin) to IC50 for 20S constitutive proteasome beta 2 trypsin-like activity (unknown origin)
[3] = target: T2, Proteasome subunit beta type-8 (Homo sapiens, UniProt P28062); assay: Inhibition of 20S immunoproteasome beta 5 in human Raji cell lysates after 1 hr by competitive ABPP assay; type: subcellular, Lysate
T2 sequence (P28062 whole entry): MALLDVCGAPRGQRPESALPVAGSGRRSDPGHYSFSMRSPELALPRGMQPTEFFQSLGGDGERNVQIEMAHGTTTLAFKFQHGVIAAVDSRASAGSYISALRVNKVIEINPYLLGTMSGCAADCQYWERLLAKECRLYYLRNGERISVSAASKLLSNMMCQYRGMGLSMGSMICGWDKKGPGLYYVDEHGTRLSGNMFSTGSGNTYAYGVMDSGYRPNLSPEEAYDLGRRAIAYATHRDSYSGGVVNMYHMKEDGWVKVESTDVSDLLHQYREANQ

[4] = target: T3, Proteasome subunit beta type-9 (Homo sapiens, UniProt P28065); assay: Inhibition of 20S immunoproteasome beta 1 in human Raji cell lysates after 1 hr by competitive ABPP assay; type: subcellular, Lysate
T3 sequence (P28065 whole entry): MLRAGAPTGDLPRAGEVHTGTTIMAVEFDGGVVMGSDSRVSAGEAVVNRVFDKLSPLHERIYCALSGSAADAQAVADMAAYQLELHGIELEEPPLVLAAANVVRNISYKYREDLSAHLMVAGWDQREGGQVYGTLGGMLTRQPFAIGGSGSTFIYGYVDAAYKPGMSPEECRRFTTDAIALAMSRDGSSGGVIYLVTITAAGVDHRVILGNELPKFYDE
In short: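 Raji cells were sonicated in 3 volumes of Tris pH 7.5 lysis buffer containing DTT, MgCl₂, sucrose, 2 mM ATP and 0.05% digitonin. Lysate (5 μg protein, in buffer with 2 mM ATP and glycerol) was preincubated with inhibitor for 1 h at 37 °C, then with a cocktail of three fluorescent ABPs for 1 h. […] In-gel fluorescence densitometry was normalized to mock. IC50 came from the mean of three experiments.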

[5] = target: T4, Proteasome Macropain subunit MB1 (Homo sapiens, UniProt P28074); assay: Inhibition of 20S constitutive proteasome beta 5 chymotrypsin-like activity in human Raji cell lysates after 1 hr by competitive ABPP assay; type: subcellular, Lysate
T4 sequence (P28074 whole entry): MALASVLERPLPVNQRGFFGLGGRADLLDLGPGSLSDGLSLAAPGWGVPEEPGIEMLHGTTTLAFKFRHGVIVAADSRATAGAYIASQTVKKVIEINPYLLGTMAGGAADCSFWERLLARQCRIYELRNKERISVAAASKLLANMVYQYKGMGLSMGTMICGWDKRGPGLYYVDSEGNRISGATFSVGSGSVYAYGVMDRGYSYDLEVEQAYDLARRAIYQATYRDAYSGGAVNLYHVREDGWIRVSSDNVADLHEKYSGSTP

[6] = target: T5, Proteasome subunit beta type-6 (Homo sapiens, UniProt P28072); assay: Inhibition of 20S constitutive proteasome beta 1 caspase-like activity in human Raji cell lysates after 1 hr by competitive ABPP assay; type: subcellular, Lysate
T5 sequence (P28072 whole entry): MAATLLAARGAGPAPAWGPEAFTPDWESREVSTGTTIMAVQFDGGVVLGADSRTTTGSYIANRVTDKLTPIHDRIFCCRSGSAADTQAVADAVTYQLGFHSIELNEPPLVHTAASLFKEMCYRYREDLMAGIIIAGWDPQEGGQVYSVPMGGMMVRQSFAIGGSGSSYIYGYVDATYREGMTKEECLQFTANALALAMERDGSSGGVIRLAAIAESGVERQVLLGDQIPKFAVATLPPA
In short: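 Raji cells were sonicated in 3 volumes of Tris pH 7.5 lysis buffer containing DTT, MgCl₂, sucrose, 2 mM ATP and 0.05% digitonin. Lysate (5 μg protein, in buffer with 2 mM ATP and glycerol) was preincubated with inhibitor for 1 h at 37 °C, then with a cocktail of three fluorescent ABPs for 1 h. In-gel fluorescence densitometry was normalized to mock. IC50 came from the mean of three experiments.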

Compound	IC50 [1] [nM]	Ratio IC50 [2]	also measured
CC(C)C[C@H](NC(=O)[C@H](CC(C)C)NC(=O)[C@H](Cc1ccccc1)NC(=O)CN=[N+]=[N-])C(=O)N[C@H](/C=C/S(C)(=O)=O)Cc1ccc(CN)cc1	22	0.6	–
COc1ccc(C[C@H](NC(=O)[C@H](C)NC(=O)CN2CCOCC2)C(=O)N[C@@H](C[C@H]2CCCc3ccccc32)C(=O)[C@@]2(C)CO2)cc1	–	–	IC50 [3]: > 100000 nM; IC50 [4]: > 100000 nM; IC50 [5]: > 100000 nM; IC50 [6]: > 100000 nM
CC(C)C[C@H](NC(=O)c1ccc(-c2ccccc2)nc1)C(=O)N[C@@H](CC(C)C)C(=O)N[C@H](/C=C/S(C)(=O)=O)Cc1ccc(CN)cc1	23	0.8	–
Cc1ncc(C(=O)N[C@@H](CC(C)C)C(=O)N[C@@H](CC(C)C)C(=O)N[C@H](/C=C/S(C)(=O)=O)Cc2ccc(CN)cc2)s1	700	10	–
COc1ccc(C[C@H](NC(=O)[C@H](C)NC(=O)CN2CCOCC2)C(=O)N[C@@H](C[C@@H]2CCC[C@H]3CCCC[C@H]32)C(=O)[C@@]2(C)CO2)cc1	–	–	IC50 [3]: 28400 nM; IC50 [4]: > 100000 nM; IC50 [5]: > 100000 nM; IC50 [6]: 53000 nM
Cc1ncc(C(=O)N[C@@H](CC2CCCCC2)C(=O)N[C@@H](CC2CCCCC2)C(=O)N[C@H](/C=C/S(C)(=O)=O)Cc2ccc(CN)cc2)s1	420	11	–
Cc1ncc(C(=O)N[C@@H](CC(C)C)C(=O)N[C@@H](CC2CCC(C)CC2)C(=O)N[C@H](/C=C/S(C)(=O)=O)Cc2ccc(CN)cc2)s1 (stereo not given in full)	200	7	–
Cc1ncc(C(=O)N[C@H](C(=O)N[C@@H](CC(C)C)C(=O)N[C@H](/C=C/S(C)(=O)=O)Cc2ccc(CN)cc2)C2CCCCC2)s1	61	1	–
CC(C)C[C@H](NC(=O)CN1CCOCC1)C(=O)N[C@@H](CC(C)C)C(=O)N[C@H](/C=C/S(C)(=O)=O)Cc1ccc(CN)cc1	47	1	–
COC1CCC(C[C@H](NC(=O)[C@H](CC(C)C)NC(=O)c2cnc(C)s2)C(=O)N[C@H](/C=C/S(C)(=O)=O)Cc2ccc(CN)cc2)CC1 (stereo not given in full)	360	8	–
CC(C)[C@H](NC(=O)[C@H](Cc1ccc(CN)cc1)NC(=O)[C@H](Cc1ccccc1)N=[N+]=[N-])C(=O)N[C@@H](CC1CCC2CCCCC2C1)C(=O)[C@@]1(C)CO1 (stereo not given in full)	–	1	–
CC1CCC(C[C@H](NC(=O)[C@@H](NC(=O)[C@H](Cc2ccc(CN)cc2)NC(=O)[C@H](Cc2ccccc2)N=[N+]=[N-])C(C)C)C(=O)[C@@]2(C)CO2)CC1 (stereo not given in full)	–	1	–
Cc1ncc(C(=O)N[C@@H](CC(C)C)C(=O)N[C@@H](CC2CCCC3CCCCC32)C(=O)N[C@H](/C=C/S(C)(=O)=O)Cc2ccc(CN)cc2)s1 (stereo not given in full)	175	4	–
CC(C)[C@H](NC(=O)[C@H](Cc1ccc(CN)cc1)NC(=O)[C@H](Cc1ccccc1)N=[N+]=[N-])C(=O)N[C@H](C(=O)[C@@]1(C)CO1)C1CCCCC1	–	1	–
Cc1ncc(C(=O)N[C@@H](CC2CCC(C)CC2)C(=O)N[C@@H](CC(C)C)C(=O)N[C@H](/C=C/S(C)(=O)=O)Cc2ccc(CN)cc2)s1 (stereo not given in full)	325	0.8	–
Cc1ncc(C(=O)N[C@@H](CC(C)C)C(=O)N[C@@H](CCC2CCCCC2)C(=O)N[C@H](/C=C/S(C)(=O)=O)Cc2ccc(CN)cc2)s1	280	25	–
Cc1ncc(C(=O)N[C@@H](CC2CCC3CCCCC3C2)C(=O)N[C@@H](CC(C)C)C(=O)N[C@H](/C=C/S(C)(=O)=O)Cc2ccc(CN)cc2)s1 (stereo not given in full)	4100	8	–
CC(C)[C@H](NC(=O)[C@H](Cc1ccc(CN)cc1)NC(=O)[C@H](Cc1ccccc1)N=[N+]=[N-])C(=O)N[C@@H](CC1CC2CCC1C2)C(=O)[C@@]1(C)CO1 (stereo not given in full)	–	2.7	–
COC[C@H](NC(=O)[C@H](CC(C)C)NC(=O)[C@H](Cc1ccccc1)N=[N+]=[N-])C(=O)N[C@H](/C=C/S(C)(=O)=O)Cc1ccc(CN)cc1	200	25	–
CC(C)C[C@H](NC(=O)c1cc(Cl)ccc1Cl)C(=O)N[C@@H](CC(C)C)C(=O)N[C@H](/C=C/S(C)(=O)=O)Cc1ccc(CN)cc1	350	5	–
Cc1ncc(C(=O)N[C@@H](CC(C)C)C(=O)N[C@@H](CC2CCC3CCCCC3C2)C(=O)N[C@H](/C=C/S(C)(=O)=O)Cc2ccc(CN)cc2)s1 (stereo not given in full)	170	10	–
CC(C)[C@H](NC(=O)[C@H](Cc1ccc(CN)cc1)NC(=O)[C@H](Cc1ccccc1)N=[N+]=[N-])C(=O)N[C@@H](CC1CCC(C2CCCCC2)CC1)C(=O)[C@@]1(C)CO1 (stereo not given in full)	–	1.6	–
CC(C)C[C@H](NC(=O)c1cnccn1)C(=O)N[C@@H](C)C(=O)N[C@H](/C=C/S(C)(=O)=O)Cc1ccc(CN)cc1	1350	6	–
Cc1ncc(C(=O)N[C@@H](CC2CCCC3CCCCC32)C(=O)N[C@@H](CC(C)C)C(=O)N[C@H](/C=C/S(C)(=O)=O)Cc2ccc(CN)cc2)s1 (stereo not given in full)	48000	21	–
Cc1ncc(C(=O)N[C@@H](CC2CCC(C3CCCCC3)CC2)C(=O)N[C@@H](CC(C)C)C(=O)N[C@H](/C=C/S(C)(=O)=O)Cc2ccc(CN)cc2)s1 (stereo not given in full)	> 10000	> 3	–
Cc1ncc(C(=O)N[C@@H](CC(C)C)C(=O)N[C@@H](CC2CCCCC2)C(=O)N[C@H](/C=C/S(C)(=O)=O)Cc2ccc(CN)cc2)s1	260	7	–
COc1ccc(C[C@H](NC(=O)[C@H](C)NC(=O)CN2CCOCC2)C(=O)N[C@@H](CCC2CCCCC2)C(=O)[C@@]2(C)CO2)cc1	–	–	IC50 [4]: > 100000 nM; IC50 [5]: 5000 nM; IC50 [6]: > 100000 nM
CC(C)C[C@H](NC(=O)[C@H](Cc1ccccc1)N=[N+]=[N-])C(=O)N[C@@H](CC(F)(F)F)C(=O)N[C@H](/C=C/S(C)(=O)=O)Cc1ccc(CN)cc1	130	6	–
CC(C)C[C@H](NC(=O)[C@H](Cc1ccccc1)N=[N+]=[N-])C(=O)N[C@@H](CC(C)(C)F)C(=O)N[C@H](/C=C/S(C)(=O)=O)Cc1ccc(CN)cc1	47	3	–
Cc1ncc(C(=O)N[C@@H](CC(C)C)C(=O)N[C@@H](CC2CCC(C3CCCCC3)CC2)C(=O)N[C@H](/C=C/S(C)(=O)=O)Cc2ccc(CN)cc2)s1 (stereo not given in full)	45	3	–
